Screening data (PubChem BioAssay)
A selection: hits, their analogues and other compounds. The true share with any hit is near 2.3%.
TRAIL sens C8: sensitizes caspase-8 expressing cells to TRAIL | NB7+C8 cells + TRAIL, ATPlite viability luminescence | AID 624354 | inhibition (viability loss, TRAIL sensitization), % at 10 µM | 360,000 compounds, 1% hits;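 active means compounds causing at least 50% loss of cell viability in the single-dose screen, relative to plate controls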
PPC-1+TRAIL kill: PPC-1 cancer cell killing with TRAIL present. PPC-1 cells + TRAIL, ATPLite viability luminescence. cell killing (% activity), % at 4 µM or 5 µM. 220,000 compounds, 0.41% hits. AID 1443;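 active means cell killing above 50% in the first pass at 4 µM, then a duplicate retest at 5 µM averaging 50% or more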
HSP90 inh: blocks HSP90-mediated luciferase refolding in reticulocyte lysate; 290,000 compounds, 0.91% hits; AID 1789; Rabbit reticulocyte lysate, luciferase refolding luminescence, 3 h; inhibition, % at 5.6 µM;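 active means inhibition above the screen-wide mean plus 3 SD, computed separately per campaign, cut at about 16% in these data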;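 further: inhibitors lower the luminescence because luciferase stays unfolded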
STAT3 blocker: inhibitors of IL-6 induced STAT3 signaling; U3A cells, IL-6 STAT3-luciferase reporter, luminescence; host cell line lacks STAT1; inhibition, % at 5.5 µM; 190,000 compounds, 0.89% hits; AID 862;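 active means inhibition above the mean inhibition across all screened compounds plus 3 SD, cut at about 44% in these data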
STAT3 act-1: STAT3 signaling activation | 190,000 compounds, 0.91% hits | AID 871 | U3A cells, IL-6 STAT3-luciferase reporter, luminescence; 100% = signal with IL-6 EC80 alone | activation (% of control), % at 5.6 µM;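 active means activation above the screen-wide mean of compound activation plus 3 SD, cut at about 130% in these data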
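Test system: human U3A cells carrying STAT3-luciferase construct; control set: IL-6-only wells as 100% reference; timing: compound pre-incubation 1 h before IL-6, then 6 h stimulation at 37 °C; also added: IL-6 stimulus at 33 ng/mL final; evaluation: % activation versus median of IL-6-stimulated wells; detection: reporter luminescence signal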
STAT1 blocker: STAT1 signaling inhibition; NIH 3T3 STAT1-luciferase reporter, IFN-gamma, luminescence; inhibition, % at 5.5 µM; 200,000 compounds, 0.35% hits;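 active means inhibition above a set limit, the mean inhibition across all tested compounds plus 3 SD, cut at about 34% in these data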
STAT3 act-2: STAT3 activation, confirmation assay. potentiation (% of control), % at 5.7 µM. 1,200 compounds, 64% hits. shares compounds with STAT3 act-1. U3A STAT3-luciferase reporter, IL-6 potentiation, luminescence; U3A cells lack STAT1; 100 means same as IL-6 alone;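 active means percent activation of the STAT3 luciferase reporter above a set limit taken from the earlier primary screen, cut at about 130% in these data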
NFkB act STAT3ct: activates NF-kappaB, counter-screen to STAT3 activators; shares compounds with STAT3 act-1; human cells, NF-kappaB reporter activation; activation (% of control), % at 5.7 µM; 1,200 compounds, 11% hits; AID 1309; in the data active means activation above about 120%;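 further: reporter induced by TNF-alpha stimulation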
STAT1 act STAT3c: STAT1 activation in STAT3 activator counter-screen; shares compounds with STAT3 act-1; activation (% of control), % at 5.7 µM; 1,200 compounds, 13% hits; NIH 3T3 STAT1-luciferase reporter, IFN-gamma, luminescence;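 active means activation above the solvent-only control well mean plus 3 SD, set per screening run, cut at about 120% in these data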
Each line names hits and unclear results; the compound was inactive in the other large screens (follow-up assays come after a bar, where shown).

CCN1C(c2ccc(F)cc2)=CS/C1=C(\C#N)c1nnc2n1-c1ccccc1SC2	none
CCCCc1c(O)nc(SC2CC(=O)N(c3ccc(C(=O)OCC)cc3)C2=O)[nH]c1=O (centres undefined)	none (no result: PPC-1+TRAIL kill, STAT3 blocker, STAT3 act-1, STAT1 blocker)
Cc1ccc(-c2nc(N)n(C(=O)c3cccs3)n2)cc1	STAT3 act-1 148 | STAT3 act-2 inactive | NFkB act STAT3ct inactive | STAT1 act STAT3c inactive
Cn1c(O)c(N=Nc2ccc(F)cc2)c2ccccc21	STAT3 act-1 152 | STAT3 act-2 165 | NFkB act STAT3ct inactive | STAT1 act STAT3c inactive
O=C(O)c1sccc1SCc1ccc(Cl)cc1Cl	STAT3 act-1 137 | STAT3 act-2 inactive | NFkB act STAT3ct inactive | STAT1 act STAT3c inactive
CN(C)c1nn2c(-c3ccccc3)nnc2o1	none (no result: PPC-1+TRAIL kill, HSP90 inh, STAT3 blocker, STAT3 act-1, STAT1 blocker)
O=C(Cc1ccccc1)N1CCCC(c2nc(-c3ccc(S(=O)(=O)N4CCCC4)cc3)no2)C1 (centres undefined)	none
O=C(c1cnccn1)N(c1ccccc1)C1(C(=O)NC2CCCC2)CCCCC1	none
COc1ccc(C2CC3(CC(C)(C)NC(=S)N3)Oc3cc(O)cc(C)c32)cc1OC (centres undefined)	STAT3 act-1 active | STAT3 act-2 693 | NFkB act STAT3ct inactive | STAT1 act STAT3c 121
COc1ccccc1OCCCN1C(=O)C(=O)c2cccc(C)c21	STAT3 act-1 138 (no result: PPC-1+TRAIL kill) | STAT3 act-2 inactive | NFkB act STAT3ct inactive | STAT1 act STAT3c inactive
CCCN(CCC)C(=O)c1cc(-c2ccc3c(c2)OCO3)nc2ccccc12	STAT3 act-1 154.2 | STAT3 act-2 137.9 | NFkB act STAT3ct inactive | STAT1 act STAT3c inactive
CC(C)(C)C1(O)CC(C(F)(F)F)=NN1C(=O)Cc1ccc([N+](=O)[O-])cc1 (centres undefined)	STAT3 act-1 137 (no result: PPC-1+TRAIL kill) | STAT3 act-2 152 | NFkB act STAT3ct inactive | STAT1 act STAT3c inactive
Cn1nnnc1SCc1nc2ccccc2s1	STAT3 act-1 139.2 | STAT3 act-2 139.4 | NFkB act STAT3ct inactive | STAT1 act STAT3c 124.3
COC(=O)c1cc2c(s1)-c1ccccc1CC2	STAT3 act-1 163.5 | STAT3 act-2 149.5 | NFkB act STAT3ct inactive | STAT1 act STAT3c 125.7
Cc1[nH]c2ccccc2c1/C=N/Nc1ccc(F)cc1F	STAT3 act-1 154.8 (no result: TRAIL sens C8) | STAT3 act-2 142.0 | NFkB act STAT3ct inactive | STAT1 act STAT3c 121.1
Cc1ccc(S(=O)(=O)/N=C2/C=C(C3C(=O)CC(C)(C)CC3=O)C(=O)c3ccccc32)cc1	none
Brc1ccccc1C1=Nn2c(nnc2-c2ccccc2)SC1	STAT3 act-1 136.7 | STAT3 act-2 140.3 | NFkB act STAT3ct inactive | STAT1 act STAT3c inactive
CCOC(=O)c1[nH]c2ccccc2c1NC(=O)COC	STAT3 act-1 168.1 | STAT3 act-2 165.3 | NFkB act STAT3ct inactive | STAT1 act STAT3c inactive
COC(=O)/C(C#N)=C/c1c[nH]c2ccccc12	STAT3 act-1 147 (no result: PPC-1+TRAIL kill) | STAT3 act-2 193 | NFkB act STAT3ct 129 | STAT1 act STAT3c 160
Cc1cc2cc3c(cc2nc1SCC(=O)Nc1nc(C)c(C)s1)OCO3	STAT3 act-1 169 | STAT3 act-2 133 | NFkB act STAT3ct inactive | STAT1 act STAT3c inactive
Cc1ccc2c(c1)CCCN2C(=O)c1cccs1	STAT3 act-1 146.1 | STAT3 act-2 inactive | NFkB act STAT3ct inactive | STAT1 act STAT3c inactive
C=CCn1c(COc2ccccc2)nnc1SCc1ccc(C#N)cc1	none
COC(=O)NNC(=O)/C=C/c1ccccc1	none
Cn1c(-c2ccccn2)[n+](C)c2ccccc21	none (no result: PPC-1+TRAIL kill)
O=C1C=C(Nc2ccc(O)cc2)C(=O)c2ccccc21	none (no result: STAT3 blocker, STAT3 act-1, STAT1 blocker)
CCc1nc(SCC(=O)Nc2ccc(F)cc2)c2c(=O)n(C)c(=O)n(C)c2n1	none (no result: PPC-1+TRAIL kill, STAT3 blocker, STAT3 act-1, STAT1 blocker)
O=C(CCNc1cc(Cl)cc(Cl)c1)c1ccco1	none
C/[N+]([O-])=C/c1c(OCc2ccc(Cl)cc2Cl)ccc2ccccc12	STAT3 act-1 138.2 | STAT3 act-2 inactive | NFkB act STAT3ct inactive | STAT1 act STAT3c inactive
Oc1ccc(Br)cc1-c1cc(-c2ccccc2)n[nH]1	STAT3 act-1 141 | STAT3 act-2 inactive | NFkB act STAT3ct inactive | STAT1 act STAT3c inactive
CCC(C)(C)NC(=O)C(c1ccncc1)N(C(=O)c1sc(C)nc1C)c1ccc(C)cc1 (centres undefined)	none
Cc1cccc(NC(=O)C2CCCN(S(=O)(=O)c3c(C)nn(C)c3C)C2)c1 (centres undefined)	none (no result: PPC-1+TRAIL kill, HSP90 inh, STAT3 blocker, STAT3 act-1, STAT1 blocker)
CC1(C)CC(=O)C2=C(C1)N(c1ccccc1C#N)C(N)=C(C#N)C2c1cccs1 (centres undefined)	STAT3 act-1 140.2 | STAT3 act-2 149.3 | NFkB act STAT3ct inactive | STAT1 act STAT3c inactive
COc1ccc(C2C(C(=O)c3cccs3)=C(O)C(=O)N2c2nncs2)cc1 (centres undefined)	STAT3 act-1 150.3 | STAT3 act-2 inactive | NFkB act STAT3ct inactive | STAT1 act STAT3c inactive
CN(c1ccccc1)S(=O)(=O)c1ccc(NC(=O)c2cccs2)cc1	none
Cc1cc(-c2nn3c(-c4ccccc4)nnc3s2)c2ccccc2n1	STAT3 act-1 156 | STAT3 act-2 139 | NFkB act STAT3ct inactive | STAT1 act STAT3c inactive
O=C(OCc1nc2ccccc2s1)c1cnccn1	STAT3 act-1 136.2 | STAT3 act-2 145.8 | NFkB act STAT3ct inactive | STAT1 act STAT3c 139.9
CCN1CCN(C(=S)NCC(C)C)CC1	none
C/C(=N\Nc1ccc(Cl)cc1)c1ccccn1	STAT3 act-1 139.3 | STAT3 act-2 140.5 | NFkB act STAT3ct 122.5 | STAT1 act STAT3c 147.5
N=c1c2c(n(Cc3ccc(F)cc3)c3c1CCC3)CCCC2	none
COc1ccc(OC)c(-c2nnc(NC(=O)C(C)Sc3nncn3C)s2)c1 (centres undefined)	STAT3 act-1 140.1 | STAT3 act-2 inactive | NFkB act STAT3ct inactive | STAT1 act STAT3c inactive
CCOc1ccc(CN2CCN(Cc3cc4ccccc4[nH]3)CC2CCO)cc1 (centres undefined)	STAT3 act-1 143 | STAT3 act-2 191 | NFkB act STAT3ct inactive | STAT1 act STAT3c inactive
CCOc1cc(CNc2ccc3cn[nH]c3c2)ccc1OC	STAT3 act-1 174.8 | STAT3 act-2 160.7 | NFkB act STAT3ct inactive | STAT1 act STAT3c inactive
